In ChEMBL document CHEMBL1148376, “Synthesis, monoamine transporter binding properties, and behavioral pharmacology of a series of 3beta-(substituted phenyl)-2beta-(3'-substituted isoxazol-5-yl)tropanes” (J Med Chem, 2004):

Key:
[1] = target: T1, Norepinephrine transporter (Rattus norvegicus, UniProt Q9WTR4); test: Inhibition of norepinephrine transporter (NET) determined using [3H]nisoxetine radioligand.
Procedure, shortened: (§1)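 Competition binding at the NET with 0.5 nM [3H]nisoxetine (final concentration). Other procedures follow earlier published methods.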

Mus musculus [2] = test: Percent change in locomotor activity in mice at 1 mg/kg i.p. in 4 h.; assay type: functional; conditions: route intraperitoneal
Procedure, shortened: (§2)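 Mice habituated 1/2 h to photocell activity chambers, then injected ip with compound homogenized in 0.5% methyl cellulose (10 mL/kg); vehicle controls; N = 5 or 6 per dose. Photobeam interruptions recorded in 10-min bins for 4 h, grouped into 1-h bins; one-way ANOVA with Newman-Keuls post hoc test (p < 0.05).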

[3] = target: T2, Sodium-dependent serotonin transporter (Rattus norvegicus, UniProt P31652); test: Inhibitory concentration required to inhibit serotonin transporter 5-HTT was determined by using [3H]paroxetine radioligand
T2 sequence (P31652 whole entry): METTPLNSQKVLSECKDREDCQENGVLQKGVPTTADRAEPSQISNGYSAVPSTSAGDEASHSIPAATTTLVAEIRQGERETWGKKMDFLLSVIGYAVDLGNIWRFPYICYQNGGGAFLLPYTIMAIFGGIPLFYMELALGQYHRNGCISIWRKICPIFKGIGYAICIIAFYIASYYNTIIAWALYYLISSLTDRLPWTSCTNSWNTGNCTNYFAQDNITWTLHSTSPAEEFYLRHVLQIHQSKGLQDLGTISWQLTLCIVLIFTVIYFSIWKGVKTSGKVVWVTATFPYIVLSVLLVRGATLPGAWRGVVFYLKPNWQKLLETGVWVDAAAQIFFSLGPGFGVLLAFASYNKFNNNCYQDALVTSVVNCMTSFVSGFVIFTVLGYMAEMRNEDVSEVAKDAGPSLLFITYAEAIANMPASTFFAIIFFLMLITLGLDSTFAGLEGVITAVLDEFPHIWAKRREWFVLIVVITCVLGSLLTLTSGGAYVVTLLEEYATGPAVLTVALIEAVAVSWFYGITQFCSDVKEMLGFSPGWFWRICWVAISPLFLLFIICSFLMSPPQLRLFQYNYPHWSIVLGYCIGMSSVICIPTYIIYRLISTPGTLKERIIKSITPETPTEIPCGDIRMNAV
Procedure, shortened: (§3)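 Competition binding at the 5-HTT with 0.2 nM [3H]paroxetine (final concentration). Other procedures follow earlier published methods.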

Mus musculus [4] = organism: Mus musculus; test: Effective dose for locomotor activity in mice in the peak hour.; assay type: functional
Mus musculus [5] = test: Percent change in locomotor activity in mice at 1 mg/kg i.p. in 1 h.; assay type: functional; conditions: route intraperitoneal
Rattus norvegicus [6] = test: Drug discrimination effect of compound in rats, expressed as percent of rats choosing the cocaine lever at dose 10 mg/kg (ip); assay type: functional
Rattus norvegicus [7] = test: Drug discrimination effect of compound in rats, expressed as percent of rats choosing the cocaine lever at dose 3 mg/kg (ip); assay type: functional
[8] = target: T2, Sodium-dependent serotonin transporter; test: Binding affinity towards serotonin transporter 5-HTT was determined using [3H]paroxetine radioligand.; procedure, shortened: as §3
Mus musculus [9] = test: Percent change in locomotor activity in mice at 3 mg/kg i.p. in 3 h.; assay type: functional; conditions: route intraperitoneal; procedure, shortened: as §2
Rattus norvegicus [10] = test: Drug discrimination effect of compound in rats, expressed as percent of rats choosing the cocaine lever at dose 5.6 mg/kg (ip); assay type: functional
[11] = target: T1, Norepinephrine transporter; test: Binding affinity towards norepinephrine transporter was determined using [3H]nisoxetine radioligand.; procedure, shortened: as §1
Mus musculus [12] = test: Percent change from vehicle in locomotor activity in mice at 10 mg/kg (ip) in 2 h; assay type: functional
Mus musculus [13] = test: Percent change locomotor activity in mice at 1 mg/kg i.p. in 3 h.; assay type: functional; conditions: route intraperitoneal; procedure, shortened: as §2
Rattus norvegicus [14] = test: Effective dose for drug discrimination effect in rat (ip); assay type: functional
Procedure, shortened: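 Cocaine-trained rat drug discrimination, FR10, 10-min sessions. Compound in 0.5% methyl cellulose given ip 15 min before session, usually to 7-8 rats per dose. Doses were raised from ≤20% to ≥80% cocaine-lever choice, capped at 30 mg/kg, >50% loss of pressing, or side effects.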

Mus musculus [15] = test: Percent change in locomotor activity in mice at 3 mg/kg i.p. in 4 h.; assay type: functional; conditions: route intraperitoneal; procedure, shortened: as §2
Mus musculus [16] = test: Percent change in locomotor activity in mice at 1 mg/kg i.p. in 2 h.; assay type: functional; conditions: route intraperitoneal; procedure, shortened: as §2
Mus musculus [17] = test: Percent change in locomotor activity in mice at 3 mg/kg i.p. in 1 h.; assay type: functional; conditions: route intraperitoneal; procedure, shortened: as §2
Mus musculus [18] = test: Percent change from vehicle in locomotor activity in mice at 10 mg/kg (ip) in 1 h; assay type: functional
Mus musculus [19] = test: Percent change from vehicle in locomotor activity in mice at 10 mg/kg (ip) in 4 h; assay type: functional
Mus musculus [20] = test: Percent change in locomotor activity in mice at 3 mg/kg i.p. in 2 h.; assay type: functional; conditions: route intraperitoneal; procedure, shortened: as §2
Mus musculus [21] = organism: Mus musculus; test: Hour 1 ratio to cocaine was determined for locomotor activity in mice; assay type: functional
Mus musculus [22] = test: Percent change from vehicle in locomotor activity in mice at 10 mg/kg (ip) in 3 h; assay type: functional
[23] = target: Sodium-dependent dopamine transporter (Rattus norvegicus, UniProt P23977); test: Inhibitory concentration required to inhibit dopamine transporter DAT was determined by using [3H]WIN-35428 radioligand
Chain of Sodium-dependent dopamine transporter (P23977 whole entry): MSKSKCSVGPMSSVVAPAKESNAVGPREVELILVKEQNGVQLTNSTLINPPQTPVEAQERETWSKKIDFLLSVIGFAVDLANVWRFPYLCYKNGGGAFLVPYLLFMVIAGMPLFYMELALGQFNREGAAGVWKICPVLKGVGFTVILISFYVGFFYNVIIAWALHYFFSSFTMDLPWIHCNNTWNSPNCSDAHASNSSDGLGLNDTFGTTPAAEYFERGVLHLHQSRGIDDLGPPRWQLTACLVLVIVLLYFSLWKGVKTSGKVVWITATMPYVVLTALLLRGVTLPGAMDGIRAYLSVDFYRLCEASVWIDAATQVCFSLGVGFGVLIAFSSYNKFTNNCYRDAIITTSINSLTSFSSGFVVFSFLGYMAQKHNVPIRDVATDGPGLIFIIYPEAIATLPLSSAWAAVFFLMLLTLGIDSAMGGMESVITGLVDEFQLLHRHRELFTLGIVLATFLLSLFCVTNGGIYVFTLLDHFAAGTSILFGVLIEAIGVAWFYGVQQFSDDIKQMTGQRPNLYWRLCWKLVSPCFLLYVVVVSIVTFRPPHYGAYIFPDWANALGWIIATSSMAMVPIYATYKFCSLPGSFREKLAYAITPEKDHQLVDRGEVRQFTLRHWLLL
Procedure, shortened: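 Competition binding at the DAT with 0.5 nM [3H]WIN35,428 (final concentration). Other procedures follow earlier published methods.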

Rattus norvegicus [24] = test: Drug discrimination effect of compound in rats, expressed as percent of rats choosing the cocaine lever at dose 1 mg/kg (ip); assay type: functional

T1 sequence (Q9WTR4 whole entry): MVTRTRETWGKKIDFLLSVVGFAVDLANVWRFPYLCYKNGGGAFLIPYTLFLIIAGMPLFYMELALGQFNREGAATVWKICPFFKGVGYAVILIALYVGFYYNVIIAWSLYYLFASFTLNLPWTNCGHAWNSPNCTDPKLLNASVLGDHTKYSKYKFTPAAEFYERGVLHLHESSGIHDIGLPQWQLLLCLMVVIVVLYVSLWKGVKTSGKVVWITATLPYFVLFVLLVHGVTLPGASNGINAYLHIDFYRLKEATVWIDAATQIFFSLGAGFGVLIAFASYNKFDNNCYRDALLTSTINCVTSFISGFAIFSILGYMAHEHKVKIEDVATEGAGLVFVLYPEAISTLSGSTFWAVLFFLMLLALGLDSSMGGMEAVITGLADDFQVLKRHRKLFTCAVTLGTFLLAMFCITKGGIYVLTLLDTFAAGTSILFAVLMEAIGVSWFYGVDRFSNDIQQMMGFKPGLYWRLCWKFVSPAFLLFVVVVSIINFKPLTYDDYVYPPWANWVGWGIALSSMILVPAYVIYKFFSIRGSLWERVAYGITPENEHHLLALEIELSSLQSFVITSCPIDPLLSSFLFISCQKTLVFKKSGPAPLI

Row | SMILES | IC50 [1] | Change (Mus musculus [2]) | IC50 [3] | ED50 (Mus musculus [4]) | Change (Mus musculus [5]) | Drug discrimination effect (Rattus norvegicus [6]) | Drug discrimination effect (Rattus norvegicus [7]) | Ki [8] | Change (Mus musculus [9]) | Drug discrimination effect (Rattus norvegicus [10]) | Ki [11] | Change (Mus musculus [12]) | Change (Mus musculus [13]) | Change (Mus musculus [15]) | Change (Mus musculus [16]) | Change (Mus musculus [17]) | Change (Mus musculus [18]) | Change (Mus musculus [19]) | Change (Mus musculus [20]) | Ratio (Mus musculus [21]) | also measured
1 | CN1C2CC[C@@H]1C[C@H](c1ccc(Cl)cc1)C2c1cc(-c2ccccc2)no1 (some centres not stated) | 2420 nM | 76% | 504 nM | 3.4 mg/kg | 11% | 75% | 29% | 305 nM | 377% | 63% | 220 nM | 402% | 45% | 378% | 27% | 331% | 513% | 924% | 456% | 1.1 | ED50 (Rattus norvegicus [14]): 4.73 mg/kg; Change (Mus musculus [22]): 485%
2 | Cc1ccc(C2CC3CCC(C2c2cc(C(C)C)no2)N3C)cc1 (configuration not stated) | 2520 nM | 24% | 42900 nM | 4.7 mg/kg | -1% | 86% | 25% | 3900 nM | 207% | 67% | 1550 nM | 532% | -20% | 70% | 29% | 329% | 637% | 576% | 241% | 0.9 | ED50 (Rattus norvegicus [14]): 4.63 mg/kg; IC50 [23]: 4.5 nM; Change (Mus musculus [22]): 765%
3 | CN1C2CCC1C(c1cc(-c3ccc(F)cc3)no1)C(c1ccc(Cl)cc1)C2 (configuration not stated) | 918 nM | 37% | 7260 nM | 2.8 mg/kg | -26% | 63% | 13% | 660 nM | 479% | 43% | 553 nM | 832% | -77% | 392% | 38% | 271% | 729% | 767% | 463% | 1.6 | IC50 [23]: 1.86 nM; Change (Mus musculus [22]): 514%
4 | CN1C2CCC1C(c1cc(-c3ccc(Cl)cc3)no1)C(c1ccc(Cl)cc1)C2 (configuration not stated) | 5290 nM | 39% | > 76000 nM | 3.6 mg/kg | 15% | 50% | 13% | – | 298% | 0% | 3790 nM | 612% | 74% | 389% | 19% | 59% | 166% | 1372% | 237% | 0.4 | Drug discrimination effect (Rattus norvegicus [24]): 0%; IC50 [23]: 6.42 nM; Change (Mus musculus [22]): 838%
5 | Cc1ccc(C2CC3CCC(C2C(=O)OC(C)C)N3C)cc1 (configuration not stated) | 6090 nM | – | 1930 nM | – | – | – | – | 1160 nM | – | – | 554 nM | – | – | – | – | – | – | – | – | – | –
6 | COc1ccc(-c2cc(C3C(c4ccc(Cl)cc4)CC4CCC3N4C)on2)cc1 (configuration not stated) | 762 nM | -21% | 5880 nM | 3.7 mg/kg | 0% | 50% | 0% | 535 nM | 662% | 43% | 454 nM | 1337% | 101% | 335% | 51% | 197% | 521% | 2120% | 481% | 1.2 | Drug discrimination effect (Rattus norvegicus [24]): 0%; IC50 [23]: 1.57 nM; Change (Mus musculus [22]): 2830%
7 | Cc1ccc(-c2cc(C3C(c4ccc(Cl)cc4)CC4CCC3N4C)on2)cc1 (configuration not stated) | 1710 nM | 170% | 5740 nM | 3.9 mg/kg | 8% | 88% | 14% | 522 nM | 265% | 50% | 1030 nM | 1034% | -49% | 119% | 44% | 23% | 308% | 493% | 153% | 0.7 | Drug discrimination effect (Rattus norvegicus [24]): 14%; ED50 (Rattus norvegicus [14]): 5.95 mg/kg; IC50 [23]: 4.09 nM; Change (Mus musculus [22]): 1024%
8 | Cc1ccc(C2CC3CCC(C2c2cc(-c4ccccc4)no2)N3C)cc1 (configuration not stated) | 398 nM | 154% | 5110 nM | 2.5 mg/kg | 48% | 86% | 0% | 465 nM | 283% | 75% | 239 nM | 663% | 89% | 329% | 139% | 244% | 526% | 141% | 369% | 1.2 | ED50 (Rattus norvegicus [14]): 4.88 mg/kg; IC50 [23]: 1.58 nM; Change (Mus musculus [22]): 363%
9 | CN1C2CCC1C(C(=O)Oc1ccccc1)C(c1ccc(Cl)cc1)C2 (configuration not stated) | 2340 nM | – | 2960 nM | – | – | – | – | 1780 nM | – | – | 213 nM | – | – | – | – | – | – | – | – | – | –
10 | Cc1ccc(C2CC3CCC(C2c2cc(C(C)(C)C)no2)N3C)cc1 (configuration not stated) | 3330 nM | – | 295000 nM | – | – | – | – | 26000 nM | – | – | 1820 nM | – | – | – | – | – | – | – | – | – | IC50 [23]: 26 nM
